{
  "source": "paper PMC10159923",
  "about": "(Lab on a chip, 2023)",
  "key": {"PAR1/PAR2": {"tested_on": "PAR1/PAR2", "assay": "MEIRS cellular response of A431 cells to PAR peptides / control peptide", "assay_type": "cell-based, human", "method_in_brief": "(§1)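 A431 cells (ATCC, passage <15) were seeded at ~500,000/mL in DMEM + 10% FBS on fibronectin-coated (10 μg/mL) metasurface wells and incubated overnight. Medium was then swapped to L15 + 1% antibiotic-antimycotic. One baseline spectrum preceded manual addition of peptide in L15. FTIR reflectance was taken at room temperature, every 4 min per well, for 1 h. Spectra were differenced from t = 0, and first-PC signals were extracted from the protein, plasmonic and lipid windows (mean ± standard error, n = 4).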"}, "PAR1": {"biological_target": "T1, PAR1 (Homo sapiens, UniProt P25116)", "T1 sequence (P25116 22-425)": "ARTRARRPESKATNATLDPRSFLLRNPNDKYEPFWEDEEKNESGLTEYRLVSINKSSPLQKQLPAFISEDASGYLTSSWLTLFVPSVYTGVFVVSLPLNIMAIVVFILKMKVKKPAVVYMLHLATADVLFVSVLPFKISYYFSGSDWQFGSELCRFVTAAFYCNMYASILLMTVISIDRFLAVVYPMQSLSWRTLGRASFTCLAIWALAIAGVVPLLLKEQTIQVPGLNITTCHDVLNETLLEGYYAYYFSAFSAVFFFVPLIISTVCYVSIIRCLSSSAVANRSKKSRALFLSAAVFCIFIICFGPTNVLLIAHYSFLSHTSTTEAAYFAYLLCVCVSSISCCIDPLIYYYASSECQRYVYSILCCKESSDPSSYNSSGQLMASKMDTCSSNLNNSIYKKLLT", "assay": "MEIRS cellular response of A431 cells to PAR1 activating peptide", "assay_type": "cell-based", "method_in_brief": "as §1"}, "A431 cells": {"tested_on": "A431 cells", "assay": "Phase contrast imaging of cell spreading on coated metasurfaces", "assay_type": "cell-based, human", "details": "Fig. S2"}, "[1]": {"tested_on": "cells (cell type not given)", "details": "among others, including collagen and PDL; cited from earlier work"}},
  "data": [
    {"substance": "SFLLR-NH2", "values": [
      {"measurement": "peak amplitude of cellular signal (SFLLR vs SLIGKV)", "setting": "PAR1/PAR2; 100 μM", "value": "similar"},
      {"measurement": "course of cellular signal after maximal point", "setting": "PAR1; MEIRS PC1 signal", "value": "decreased right after the maximal point was reached"},
      {"measurement": "duration of gradual decrease in cellular signal back to baseline level", "setting": "PAR1; MEIRS PC1 signal, after peak", "value": "about 30 min"},
      {"measurement": "time of cellular signal peak after peptide addition", "setting": "PAR1; MEIRS PC1 signal, Δt = 4 min, n = 4", "value": "8 to 12", "unit": "min"},
      {"measurement": "initial change in cellular signal on addition of peptide", "setting": "PAR1; as soon as the peptides were added", "value": "rapid increase in the cellular signal"}
    ]},
    {"substance": "VKGILS-NH2", "values": [
      {"measurement": "cellular response to control peptide", "setting": "PAR1/PAR2; MEIRS PC1 signal, n = 4", "value": "very little response from the cells"}
    ]},
    {"substance": "fibronectin", "values": [
      {"measurement": "cell spreading, phase contrast morphology", "setting": "A431 cells", "value": "cells spread well"},
      {"measurement": "best coating material by electric impedance", "setting": "[1]", "value": "often the best coating material"}
    ]}
  ]
}
